System: MS2 coat protein
Test: apparent Kd, MS2 coat protein; higher = weaker binding; RNA-MaP array; FMN 200 µM where present
Procedure, shortened: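 Designs were transcribed by stalled E. coli RNA polymerase on Illumina sequencing-chip clusters. They were titrated with SNAP-549-labelled MS2 coat protein from 0.7 or 1.5 nM, doubling to 3 µM, without and then with constant ligand. Buffer: 100 mM Tris-HCl pH 7.5, 80 mM KCl, 4 mM MgCl2, BSA, DTT, yeast tRNA, Tween-20. Green signal was normalised to red-channel RNA signal and control-cluster median Fmax. Apparent Kd is the median of filtered per-cluster binding-curve fits.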

[1] = designed as: OFF switch for flavin mononucleotide, no ligand
[2] = ligand present: flavin mononucleotide, designed as: OFF switch for flavin mononucleotide
[3] = designed as: ON switch for flavin mononucleotide, no ligand
[4] = ligand present: flavin mononucleotide, designed as: ON switch for flavin mononucleotide

Row | Sequence | apparent Kd [1] | apparent Kd [2] | apparent Kd [3] | apparent Kd [4]
1 | GGUUGGCGAGGAUAUACAUGAGGAUCACCCAUGUGGUCCUGCGGUAGAAUCGCCCUUUGUAGAAGGCGCGGGUC | 69.5 nM | 72 nM | – | –
2 | GGUUGGUAUGAUUGGGUAUGAUACAUGAGGAUCACCCAUGUGCAGGAUAUGUUACACUCACGAUGAUAGAAGGGUAGGGUUUGA | 305 nM | 270 nM | – | –
3 | GUAAAACAAACUAACAUGAGGAUCACCCAUGUGAGGAGGCUCAGAAGGGCGUGGAAAAUUUCCUCGCAGGAUAUGAACCUCAUU | – | – | 70.8 nM | 9.66 nM
4 | GUAAAUCAUGUAGGAUAUGCAUGGCGAAGCUACGCAGAAGGACAUGAGGAUCACCCAUGUCUCUCCGUCUGCGUACAGACGGAG | 27.4 nM | 188 nM | – | –
5 | GUAAUUAUAUAGGAUAUCGAUUUUAUUAUUUAACGAGAAGGAUGAACAUGAGGAUCACCCAUGUGGUAUCAUGG | 164 nM | 177 nM | – | –
6 | GUACAUGAGCAGAAGGGCAUUUAAUUACAUUUUUAUGUUUAUCAGAUAUGCAGGAUAUGUUAAACAUGAGGAUCACCCAUGUAC | – | – | 196 nM | 42.6 nM
7 | GUACAUGAGCAGAAGGGCAUUUAAUUAGAUUUUUAUGUUGAUCAGAUAUGCAGGAUAUGUUAAACAUGAGGAUCACCCAUGUAC | – | – | 235 nM | 44.2 nM
8 | GUACGUGGACAGAAGGUGACAUGAGGAUCACCCAUGUUAGUUGAGGUACCAGCGAUCUGCGUGAUUGAGGAUAUGUCUGCGGGC | 11.9 nM | 13.8 nM | – | –
9 | GUACUGUAGUGAGGAUAUACGAGAUCGAUAGAUCGGCGAUCCAAUUAUACAUGAGGAUCACCCAUGUAGAAGGCACUUCAGUAC | 8.75 nM | 55.8 nM | – | –
10 | GUACUGUAGUGAGGAUAUACGAGUACGAUAGUACGGCGAUCCAAUUAUACAUGAGGAUCACCCAUGUAGAAGGCACUUCAGUAC | 9.93 nM | 41.1 nM | – | –
11 | GUAGAGGAUUGAGGAUAUGCAGAGAGAUCAUGCGCGUCGCGCACAUGAGGAUCACCCAUGUAAGAGCAGAAGGUAACUAUGGAC | 79.9 nM | 49.3 nM | – | –
12 | GUAGAGUAGUGAGGAUAUACGAGAUCGAUAGAUCGGCGAUCCAUUAAUACAUGAGGAUCACCCAUGUAGAAGGCACUUCUCUAC | 6.31 nM | 76.7 nM | – | –
13 | GUAGAGUAGUGAGGAUAUACGAGAUCGAUAGAUCGGCGAUCCAUUUAUACAUGAGGAUCACCCAUGUAGAAGGCACUUCUCUAC | 6.26 nM | 62.8 nM | – | –
14 | GUAGAGUAGUGAGGAUAUACGAGCUCGAUAGAGCGGCGAUCCAAUAAUACAUGAGGAUCACCCAUGUAGAAGGCACUUCUCUAC | 6.71 nM | 91 nM | – | –
15 | GUAGCAAUCGGAGGAUAUUCAUUAAACAUGAGGAUCACCCAUGUUAAUUUGGGAGAAGGCCGAUUGCUACAAGAGCGAAAGCUC | – | – | 7.23 nM | 4.66 nM
16 | GUAGCAUACCGAGGAUAUUCAAAUAAUAAAUAAACAUGAGGAUCACCCAUGUGGCGAAAGCCUAGGGAGAAGGCGGAAUGCUAC | – | – | 48.2 nM | 16.9 nM
17 | GUAGCAUACCGAGGAUAUUCAACCGGAAACGGAACAUGAGGAUCACCCAUGUGGCGAAAGCCUUGGGAGAAGGCGGAAUGCUAC | – | – | 77.5 nM | 20.6 nM
18 | GUAGCAUACCGAGGAUAUUCAGGGCAUAAAUAAACAUGAGGAUCACCCAUGUGGCGAAAGCCUAGGGAGAAGGCGGAAUGCUAC | – | – | 18.5 nM | 15.3 nM
19 | GUAGCAUACCGAGGAUAUUCAGGGCGUAAAUAAACAUGAGGAUCACCCAUGUGGCGAAAGCCUAGGGAGAAGGCGGAAUGCUAC | – | – | 17.1 nM | 16.8 nM
20 | GUAGCAUACCGAGGAUAUUCAGGGCGUGGAUAGACAUGAGGAUCACCCAUGUGGCGAAAGCCUAGGGAGAAGGCGGAAUGCUAC | – | – | 26.9 nM | 17.6 nM
21 | GUAGCAUACCGAGGAUAUUCAUACAAUAAAUAAACAUGAGGAUCACCCAUGUGGCGAAAGCCUAGGGAGAAGGCGGAAUGCUAC | – | – | 154 nM | 21.8 nM
22 | GUAGCAUACCGAGGAUAUUCAUAUAAUAAGUAAACAUGAGGAUCACCCAUGUAGCGAGAGCCUUGGGAGAAGGCGGAAUGCUAC | – | – | 337 nM | 58.1 nM

From the EternaBench riboswitch data
